Data: ChEMBL document CHEMBL4680226, “Design, synthesis, and evaluation of N-phenyl-4-(2-phenylsulfonamido)-benzamides as microtubule-targeting agents in drug-resistant cancer cells, displaying HDAC inhibitory response” (Eur J Med Chem, 2020)
Active and inactive are the calls of the source. No cut-off for these calls is given here.

How the values were obtained:
[1] = test system: KB-VIN; test: Induction of apoptosis in human KB-VIN cells assessed as increase in cleaved caspase-9 expression by Western blot analysis; type: functional, cell-based
Method in brief: (§1)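 Resistant KB cells attached overnight, then drug-treated at the stated concentrations and times (24 h or 48 h). Lysates were immunoblotted for cleaved PARP, caspase-3, -8 and -9, and γH2AX, with anti-mouse or anti-rabbit IgG secondaries.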

[2] = test system: KB7D; test: Induction of apoptosis in human KB7D cells assessed as increase in cleaved caspase-3 expression at 0.01 to 0.1 uM measured after 48 hrs by Western blot analysis; type: functional, cell-based; settings: dose 0.01-0.1 µM; method in brief: as §1
[3] = Antiproliferative activity against human KB7D cells incubated for 48 hrs by SRB assay; type: functional
Method in brief: (§2)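 KB parental and resistant sublines kept in RPMI 1640 with 5% FBS at 37 °C, 5% CO2. Cells plated, left overnight, then given graded compound concentrations for 48 h. A time-zero plate was fixed with 10% TCA at dosing. Cells were stained with 0.4% SRB in 1% acetic acid, unbound dye washed off, bound dye dissolved in 10 mM Tris base, and absorbance read at 515 nm.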

[4] = test system: KB-VIN; test: Induction of apoptosis in human KB-VIN cells assessed as increase in activated gammaH2AX expression by Western blot analysis; type: functional, cell-based; method in brief: as §1
[5] = test system: KB-VIN; test: Induction of apoptosis in human KB-VIN cells assessed as increase in cleaved caspase-3 expression at 0.05 uM measured after 48 hrs by Western blot analysis; type: functional, cell-based; method in brief: as §1
[6] = test system: KB7D; test: Induction of apoptosis in human KB7D cells assessed as increase in activated gammaH2AX expression at 0.1 to 0.5 uM measured after 24 hrs by Western blot analysis; type: functional, cell-based; settings: dose 0.1-0.5 µM; method in brief: as §1
[7] = test system: KB-VIN; test: Induction of apoptosis in human KB-VIN cells assessed as increase in cleaved caspase-9 expression at 0.1 to 0.5 uM measured after 24 hrs by Western blot analysis; type: functional, cell-based; settings: dose 0.1-0.5 µM; method in brief: as §1
[8] = test system: KB-VIN; test: Induction of apoptosis in human KB-VIN cells assessed as increase in cleaved PARP expression at 0.1 to 0.5 uM measured after 24 hrs by Western blot analysis; type: functional, cell-based; settings: dose 0.1-0.5 µM; method in brief: as §1
[9] = molecular target: Histone deacetylase 2 (Homo sapiens, UniProt Q92769); test: Inhibition of recombinant human C-terminal GST-tagged HDAC2 (1 to 488 residues) expressed in baculovirus infected insect cells using RHKKAc-AMC as substrate measured after 60 mins by fluorescence assay
[10] = test system: KB7D; test: Induction of apoptosis in human KB7D cells assessed as increase in activated gammaH2AX expression at 0.01 to 0.1 uM measured after 48 hrs by Western blot analysis; type: functional, cell-based; settings: dose 0.01-0.1 µM; method in brief: as §1
[11] = test system: KB7D; test: Cell cycle arrest in human KB7D cells assessed as increase in accumulation at G2/M phase at 0.01 to 0.05 uM measured after 18 to 24 hrs by propidium iodide staining based flow cytometry; type: functional; settings: dose 0.01-0.05 µM, time 18-24 hrs
Method in brief: (§3)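 Cells seeded at 2.5×10^5 per well and exposed to DMSO or compound for the stated times. They were washed in PBS and fixed overnight in ice-cold 70% ethanol at −20 °C. Staining used propidium iodide 80 µg/mL with 0.1% Triton X-100 and RNase A 100 µg/mL in PBS. DNA content was read by FACScan flow cytometry.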

[12] = molecular target: Histone deacetylase 1 (Homo sapiens, UniProt Q13547); test: Inhibition of recombinant human full-length C-terminal FLAG-His tagged HDAC1 (1 to 482 residues) expressed in Sf21 insect cells using RHK-K(Ac)-AMC as substrate measured after 60 mins by fluorescence assay
[13] = molecular target: T1, Tubulin (Homo sapiens) (UniProt P68371+Q9H4B7+P0DPH7+P68366+Q13509+Q71U36+P04350+Q3ZCM7+P07437+P68363+Q9BQE3+Q6PEY2+Q13885+Q9BVA1+Q9BUF5); test: Induction of microtubule disruption in human KB7D cells assessed as polymerized fraction at 1 uM measured after 16 hrs by SDS-PAGE analysis (reference value: 26.4 to 29%); type: cell-based
Method in brief: (§4)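 KB-Vin or KB-7D cells treated 16 h, then lysed 5 min at 37 °C in the dark in hypotonic buffer (1% NP-40, 1 mmol/L MgCl2, 2 mmol/L EGTA, 50 mmol/L Tris-HCl pH 6.8, protease inhibitors). Spun 13000 rpm, 10 min, room temperature. Soluble supernatant and resuspended polymerized pellet run on SDS-PAGE.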

[14] = test system: KB-VIN; test: Induction of apoptosis in human KB-VIN cells assessed as increase in cleaved caspase-3 expression by Western blot analysis; type: functional, cell-based; method in brief: as §1
[15] = test system: KB7D; test: Induction of apoptosis in human KB7D cells assessed as increase in cleaved caspase-9 expression at 0.01 to 0.1 uM measured after 48 hrs by Western blot analysis; type: functional, cell-based; settings: dose 0.01-0.1 µM
Method in brief: (§5)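 KB-7D cells in RPMI 1640 with 5% FBS and 1% penicillin-streptomycin at 37 °C, 5% CO2, attached overnight. Treated with indicated concentrations for 24 or 48 h, lysed, and immunoblotted for cleaved caspases.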

[16] = test system: KB-VIN; test: Cell cycle arrest in human KB-VIN cells assessed as increase in accumulation at G2/M phase at 0.01 to 0.05 uM measured after 18 to 24 hrs by propidium iodide staining based flow cytometry; type: functional; settings: dose 0.01-0.05 µM, time 18-24 hrs; method in brief: as §3
[17] = test system: KB-VIN; test: Induction of apoptosis in human KB-VIN cells assessed as increase in activated gammaH2AX expression at 0.1 to 0.5 uM measured after 24 hrs by Western blot analysis; type: functional, cell-based; settings: dose 0.1-0.5 µM; method in brief: as §1
[18] = test system: KB-VIN; test: Cell cycle arrest in human KB-VIN cells assessed as increase in accumulation at sub-G1 phase at 0.05 uM measured after 48 hrs by propidium iodide staining based flow cytometry; type: functional; method in brief: as §3
[19] = test system: KB-VIN; test: Induction of apoptosis in human KB-VIN cells assessed as increase in cleaved PARP expression at 0.05 uM measured after 48 hrs by Western blot analysis; type: functional, cell-based; method in brief: as §1
[20] = test system: KB7D; test: Induction of apoptosis in human KB7D cells assessed as increase in cleaved caspase-8 expression at 0.01 to 0.1 uM measured after 48 hrs by Western blot analysis; type: functional, cell-based; settings: dose 0.01-0.1 µM; method in brief: as §1
[21] = molecular target: T1, Tubulin (Homo sapiens); test: Induction of microtubule disruption in human KB-VIN cells assessed as polymerized fraction at 1 uM measured after 16 hrs by SDS-PAGE analysis (reference value: 23.1 to 25.5%); type: cell-based; method in brief: as §4
[22] = test system: KB-VIN; test: Induction of apoptosis in human KB-VIN cells assessed as increase in cleaved caspase-3 expression at 0.1 to 0.5 uM measured after 24 hrs by Western blot analysis; type: functional, cell-based; settings: dose 0.1-0.5 µM; method in brief: as §1
[23] = test system: KB-VIN; test: Induction of apoptosis in human KB-VIN cells assessed as increase in cleaved caspase-8 expression at 0.1 to 0.5 uM measured after 24 hrs by Western blot analysis; type: functional, cell-based; settings: dose 0.1-0.5 µM; method in brief: as §1
[24] = test system: KB7D; test: Induction of apoptosis in human KB7D cells assessed as increase in cleaved caspase-9 expression by Western blot analysis; type: functional, cell-based; method in brief: as §5
[25] = molecular target: T1, Tubulin (Homo sapiens); test: Induction of microtubule disruption in human KB7D cells assessed as polymerized fraction at 0.01 uM measured after 16 hrs by SDS-PAGE analysis (reference value: 26.4 to 29%); type: cell-based; method in brief: as §4
[26] = test system: KB; test: Antiproliferative activity against human KB cells incubated for 48 hrs by SRB assay; type: functional; method in brief: as §2
[27] = Antiproliferative activity against human KB-VIN cells incubated for 48 hrs by SRB assay; type: functional; settings: KBVIN; method in brief: as §2

Sequence of Histone deacetylase 2 (Q92769 whole entry, the tested form may be a part): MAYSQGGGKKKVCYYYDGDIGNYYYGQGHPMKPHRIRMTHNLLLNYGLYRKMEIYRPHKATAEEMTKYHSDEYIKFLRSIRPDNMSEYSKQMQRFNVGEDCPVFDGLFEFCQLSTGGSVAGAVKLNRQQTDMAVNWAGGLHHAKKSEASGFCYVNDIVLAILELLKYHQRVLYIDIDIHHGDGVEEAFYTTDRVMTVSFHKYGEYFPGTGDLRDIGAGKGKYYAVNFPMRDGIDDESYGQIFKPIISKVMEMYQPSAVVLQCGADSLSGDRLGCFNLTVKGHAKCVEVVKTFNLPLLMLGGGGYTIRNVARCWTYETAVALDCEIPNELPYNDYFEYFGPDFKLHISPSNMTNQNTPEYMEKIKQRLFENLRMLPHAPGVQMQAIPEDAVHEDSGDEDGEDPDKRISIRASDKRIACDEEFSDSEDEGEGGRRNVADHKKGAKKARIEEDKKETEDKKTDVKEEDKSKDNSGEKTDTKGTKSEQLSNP
Sequence of Histone deacetylase 1 (Q13547 whole entry, the tested form may be a part): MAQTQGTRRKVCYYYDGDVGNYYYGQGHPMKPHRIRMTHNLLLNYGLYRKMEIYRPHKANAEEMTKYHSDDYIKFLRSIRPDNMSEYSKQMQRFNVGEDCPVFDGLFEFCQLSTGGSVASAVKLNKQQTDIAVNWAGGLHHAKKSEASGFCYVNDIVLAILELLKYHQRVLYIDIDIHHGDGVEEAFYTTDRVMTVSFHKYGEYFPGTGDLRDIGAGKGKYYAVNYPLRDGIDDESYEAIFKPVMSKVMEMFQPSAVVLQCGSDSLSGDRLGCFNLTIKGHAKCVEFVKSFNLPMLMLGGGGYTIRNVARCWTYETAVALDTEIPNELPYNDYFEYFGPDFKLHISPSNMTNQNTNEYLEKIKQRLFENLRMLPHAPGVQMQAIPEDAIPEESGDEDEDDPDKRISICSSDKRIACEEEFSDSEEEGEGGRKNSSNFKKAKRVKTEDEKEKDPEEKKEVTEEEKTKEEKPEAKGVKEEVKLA

IC50 [9]: 1.47 µM
IC50 [12]: 1.07 µM
Activity [13]: 16%
Activity [21]: 17.8%
Activity [25]: 14.4%
GI50 [26]: 0.01 µM
Compound: COc1ccc(S(=O)(=O)Nc2ccccc2NCc2ccc(C(=O)Nc3ccccc3N)cc2)cc1
Activity [1]: Dose-dependent effect
Activity [2]: Active
GI50 [3]: 0.012 µM
Activity [4]: Dose-dependent effect
Activity [5]: Active
Activity [6]: Active
Activity [7]: Active
Activity [8]: Active
Activity [10]: Active
Activity [11]: Active
Activity [14]: Dose-dependent effect
Activity [15]: Active
Activity [16]: Active
Activity [17]: Active
Activity [18]: Active
Activity [19]: Active
Activity [20]: Active
Activity [22]: Active
Activity [23]: Active
Activity [24]: Dose-dependent effect
GI50 [27]: 0.022 µM
